Experimental data collected from several papers.
Protocols differ between the studies behind these lines.
Observed: binding
mnmE: mnmE (Escherichia coli, UniProt P25522)
PIK3CB: Phosphatidylinositol 4,5-bisphosphate 3-kinase catalytic subunit beta isoform (PIK3CB, Homo sapiens, UniProt P42338)
LRP1: LRP1 (Homo sapiens, UniProt Q07954)
PIKFYVE: 1-phosphatidylinositol 3-phosphate 5-kinase (PIKFYVE, Homo sapiens, UniProt Q9Y2I7)
UCK2: Uridine-cytidine kinase 2 (UCK2, Homo sapiens, UniProt Q9BZX2)
IRAK3: Interleukin-1 receptor-associated kinase 3 (IRAK3, Homo sapiens, UniProt Q9Y616)

| Structure (SMILES) | target | test | conditions | Kd [µM] |
| --- | --- | --- | --- | --- |
| Nc1ncnc2c1ncn2[C@@H]1O[C@H](COP(=O)(O)OP(=O)(O)OC[C@H]2OC(O)[C@H](O)[C@@H]2O)[C@@H](O)[C@H]1O (stereo partly shown) | NAD-dependent histone deacetylase SIR2 (Saccharomyces cerevisiae S288c, UniProt P06700) | SPR | – | 2.95 |
| CN1c2c([nH]c(N)nc2=O)NC[C@@H]1CNc1ccc(C(=O)N[C@@H](CCC(=O)O)C(=O)O)cc1 | mnmE | ITC | pH 7.5 | 1.1 |
| C=CC(=O)N1CCC(C(=O)N(C)CC(=O)N2CCN(c3nc(-c4cnc(N)nc4C(F)F)nc(N4CCOCC4)n3)CC2)CC1 | PIK3CB | – | – | 0.0036 |
| COC(=O)[C@@H](N)CCCCN | LRP1 | fluorescence | pH 7.4 | 370 |
| COc1ccc2[nH]c(C)c(/C=C/C(=O)c3ccncc3)c2c1 | PIKFYVE | competition with immobilised ligand | – | 0.0069 |
| C=CC(=O)N1CCC(C(=O)NCC(=O)N2CCN(c3nc(-c4cnc(N)nc4C(F)F)nc(N4CCOCC4)n3)CC2)CC1 | PIK3CB | – | – | 0.00085 |
| Nc1nc2c(c(=O)[nH]1)N1CN(c3ccc(C(=O)N[C@@H](CCC(=O)O)C(=O)O)cc3)C[C@H]1CN2 | mnmE | ITC | – | ~1 |
| Nc1ccn([C@@H]2O[C@H](CO)[C@@H](O)[C@H]2O)c(=O)n1 | UCK2 | fluorescence | – | 0.0037 |
| COc1ccc2[nH]c(C(=O)O)c(/C=C/C(=O)c3ccncc3)c2c1 | PIKFYVE | competition with immobilised ligand | – | 0.046 |
| [N-]=[N+]=N[C@@H]1[C@H](O)[C@@H](CO)O[C@H]1n1ccc(=O)[nH]c1=O | UCK2 | fluorescence | – | 0.0134 |
| Cc1cc2nc3c(=O)[nH]c(=O)nc-3n(C[C@H](O)[C@H](O)[C@H](O)COP(=O)(O)OP(=O)(O)OC[C@H]3O[C@@H](n4cnc5c(N)ncnc54)[C@H](O)[C@@H]3O)c2cc1C | LRP1 | – | lysate | 43.9 |
| CCOc1ccc2[nH]c(C)c(/C=C/C(=O)c3ccncc3)c2c1 | PIKFYVE | competition with immobilised ligand | – | 0.023 |
| c1cncc(-c2cccc(Nc3nccc(NC4CCCCC4)n3)c2)c1 | IRAK3 | competition with immobilised ligand | – | 1.4 |
| COc1cc(Nc2ncc3c(n2)-c2ccc(Cl)cc2C(c2c(F)cccc2OC)=NC3)ccc1C(=O)O | IRAK3 | – | lysate | 2.2 |
| Nc1nc(=O)c2c([nH]1)NC[C@@H](CNc1ccc(C(=O)N[C@@H](CCC(=O)O)C(=O)O)cc1)N2C=O | mnmE | ITC | pH 7.5 | 0.2 |
| CO[C@H]1O[C@H](CO)[C@@H](O)[C@H](O)[C@@H]1O | ZG16 (Homo sapiens, UniProt O60844) | NMR | – | 15000 |
